From ChEMBL document CHEMBL2401696, “Stereoselective synthesis and anti-proliferative effects on prostate cancer evaluation of 5-substituted-3,4-diphenylfuran-2-ones” (Eur J Med Chem, 2013)
Activity calls are given as the source filed them. The calls are words filed in the database; no cut-off is given here.

Assays:
[1] = tested on: PC-3; assay: Antiproliferative activity against human PC3 cells expressing SKP2 after 72 hrs by MTT assay; assay type: functional, cell-based; conditions: PC-3, 72 h
In short: (§1)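 Cells (PC3 and its PCDNA- and SKP2-transfected lines, DU145) grown in RPMI 1640 with 10% FBS; G418 added for transfected lines. Exponential cells seeded 1 × 10⁴/well, 24 h at 37 °C, then fresh medium with compounds at several concentrations for 72 h. MTT 1–3 h at 37 °C, dissolved in 4% HCl/96% isopropanol, absorbance 570 nm. Triplicate per concentration; IC50 from dose–response curves.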

[2] = tested on: PC-3; assay: Antiproliferative activity against human PC3 cells expressing PCDNA after 72 hrs by MTT assay; assay type: functional, cell-based; conditions: PC-3, 72 h; in short: as §1
[3] = tested on: PC-3; assay: Antiproliferative activity against human PC3 cells after 72 hrs by MTT assay; assay type: functional, cell-based; conditions: PC-3, 72 h; in short: as §1
[4] = molecular target: T1, Prostaglandin G/H synthase 2 (Ovis aries) (UniProt P79208); assay: Inhibition of ovine COX-2 assessed as using arachidonic acid as substrate at 10 uM preincubated for 5 mins prior to substrate addition measured after 2 mins by enzyme immunoassay relative to control
T1 sequence (whole entry): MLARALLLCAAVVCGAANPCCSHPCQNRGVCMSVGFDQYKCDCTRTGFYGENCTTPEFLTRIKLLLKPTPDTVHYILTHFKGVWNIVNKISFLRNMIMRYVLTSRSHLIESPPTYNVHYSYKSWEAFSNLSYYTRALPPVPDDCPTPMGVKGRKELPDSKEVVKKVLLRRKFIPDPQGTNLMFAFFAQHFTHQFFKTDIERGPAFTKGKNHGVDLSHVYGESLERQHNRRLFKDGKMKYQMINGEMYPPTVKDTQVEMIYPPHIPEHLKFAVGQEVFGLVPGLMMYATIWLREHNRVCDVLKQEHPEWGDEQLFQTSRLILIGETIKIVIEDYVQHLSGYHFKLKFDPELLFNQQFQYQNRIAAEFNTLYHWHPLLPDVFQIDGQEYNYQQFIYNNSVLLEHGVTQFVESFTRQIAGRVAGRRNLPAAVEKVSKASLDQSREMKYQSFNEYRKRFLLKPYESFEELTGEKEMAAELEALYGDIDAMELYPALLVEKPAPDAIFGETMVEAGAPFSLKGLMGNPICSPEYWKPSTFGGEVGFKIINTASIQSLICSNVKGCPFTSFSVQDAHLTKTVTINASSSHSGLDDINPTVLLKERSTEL

[5] = tested on: DU-145; assay: Antiproliferative activity against human DU145 cells after 72 hrs by MTT assay; assay type: functional, cell-based; conditions: DU-145, 72 h; in short: as §1
[6] = molecular target: T1, Prostaglandin G/H synthase 2 (Ovis aries); assay: Inhibition of ovine COX-2 assessed as using arachidonic acid as substrate at 10 uM preincubated for 5 mins prior to substrate addition measured after 2 hrs by enzyme immunoassay relative to control; conditions: in the assay text read “after 2 mins” for “after 2 hrs”
In short: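 Ovine COX-1 or COX-2 with heme in 0.1 M Tris-HCl pH 8.0, 5 mM EDTA, 2 mM phenol; compound (0.001–100 µM final, DMSO stocks) preincubated 5 min at 37 °C, then arachidonic acid added, stopped with 1 M HCl after 2 min. PGF2α (SnCl2 reduction) quantified by competitive EIA at 412 nm; % inhibition vs controls; mean of two determinations.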

[7] = molecular target: T2, Prostaglandin G/H synthase 1 (Ovis aries) (UniProt P05979); assay: Inhibition of ovine COX-1 assessed as using arachidonic acid as substrate at 10 uM preincubated for 5 mins prior to substrate addition […] by enzyme immunoassay relative to control
T2 sequence (whole entry): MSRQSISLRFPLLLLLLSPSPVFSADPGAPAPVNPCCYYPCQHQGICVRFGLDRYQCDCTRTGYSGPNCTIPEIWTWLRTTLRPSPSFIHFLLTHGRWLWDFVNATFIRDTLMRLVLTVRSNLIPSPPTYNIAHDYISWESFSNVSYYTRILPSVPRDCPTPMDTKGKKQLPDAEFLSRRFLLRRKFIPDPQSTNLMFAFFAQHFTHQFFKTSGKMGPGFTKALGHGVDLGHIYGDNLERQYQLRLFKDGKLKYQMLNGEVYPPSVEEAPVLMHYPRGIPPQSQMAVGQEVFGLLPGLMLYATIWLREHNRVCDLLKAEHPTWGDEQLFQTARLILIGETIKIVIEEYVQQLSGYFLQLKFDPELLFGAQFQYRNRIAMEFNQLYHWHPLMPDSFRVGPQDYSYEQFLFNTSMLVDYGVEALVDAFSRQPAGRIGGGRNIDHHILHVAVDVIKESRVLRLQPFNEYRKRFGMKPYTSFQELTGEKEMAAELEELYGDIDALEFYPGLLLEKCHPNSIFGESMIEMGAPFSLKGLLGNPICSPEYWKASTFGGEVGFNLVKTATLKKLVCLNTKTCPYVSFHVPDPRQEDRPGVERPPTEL

| Compound | IC50 [1] [µM] | IC50 [2] [µM] | IC50 [3] [µM] | inhibition [4] [%] | IC50 [5] [µM] | inhibition [6] | inhibition [7] |
| --- | --- | --- | --- | --- | --- | --- | --- |
| CS(=O)(=O)c1ccc(C2=C(c3ccccc3)C(=O)O/C2=C\c2ccccc2)cc1 | > 90 | > 90 |  |  |  |  |  |
| CS(=O)(=O)c1ccc(C2=C(c3ccccc3)C(=O)O/C2=C\c2ccc3c(c2)OCO3)cc1 | 50.6 | 37.2 | > 50 | 24.6 | > 50 |  |  |
| CS(=O)(=O)c1ccc(C2=C(c3ccccc3)C(=O)O/C2=C\c2cccc3ccccc23)cc1 | > 50 | > 50 |  |  |  |  |  |
| CS(=O)(=O)c1ccc(C2=C(c3ccc(F)cc3)C(=O)O/C2=C\c2ccc3c(c2)OCO3)cc1 | > 50 | > 50 |  |  |  |  |  |
| CS(=O)(=O)c1ccc(C2=C(c3ccccc3Cl)C(=O)O/C2=C\c2ccco2)cc1 | > 50 | > 50 |  |  |  |  |  |
| CS(=O)(=O)c1ccc(C2=C(c3ccccc3Cl)C(=O)O/C2=C\c2ccc(Br)cc2)cc1 | > 50 | > 50 |  |  |  |  |  |
| CC(C)=C1OC(=O)C(c2ccccc2)=C1c1ccc(S(C)(=O)=O)cc1 | > 50 | > 50 |  |  |  |  |  |
| COc1cc(/C=C2\OC(=O)C(c3ccccc3)=C2c2ccc(S(C)(=O)=O)cc2)ccc1O | 25.5 | > 125 | > 50 |  | > 50 | 36.6% |  |
| CS(=O)(=O)c1ccc(C2=C(c3ccccc3Cl)C(=O)O/C2=C\c2ccc3c(c2)OCO3)cc1 | > 50 | > 50 |  |  |  |  |  |
| COc1cc(/C=C2\OC(=O)C(c3ccccc3Cl)=C2c2ccc(S(C)(=O)=O)cc2)cc(OC)c1OC | > 50 | > 50 |  |  |  |  |  |
| CC(C)=CCC/C(C)=C\C=C1/OC(=O)C(c2ccccc2)=C1c1ccc(S(C)(=O)=O)cc1 | > 50 | > 50 |  |  |  |  |  |
| COC1(C)OC(=O)C(c2ccc(F)cc2)=C1c1ccc(S(C)(=O)=O)cc1 (stereo not given) | > 50 | 36.4 | > 50 | 32.4 | > 50 |  |  |
| CS(=O)(=O)c1ccc(C2=C(c3ccc(F)cc3)C(=O)O/C2=C\c2ccc(Br)cc2)cc1 | > 50 | > 50 |  |  |  |  |  |
| COc1cc(/C=C2\OC(=O)C(c3ccccc3)=C2c2ccc(S(C)(=O)=O)cc2)cc(OC)c1OC | > 100 | > 90 |  |  |  |  |  |
| CS(=O)(=O)c1ccc(C2=C(c3ccc(F)cc3)C(=O)O/C2=C\c2ccc(O)cc2)cc1 | 25.7 | 25.9 | > 50 |  | > 50 | 19.5% |  |
| COc1cc(/C=C2\OC(=O)C(c3ccccc3Cl)=C2c2ccc(S(C)(=O)=O)cc2)ccc1O | 25.1 | > 50 | > 50 |  | > 50 | 14.9% |  |
| CS(=O)(=O)c1ccc(C2=C(c3ccccc3Cl)C(=O)O/C2=C\c2ccccc2Cl)cc1 | > 50 | > 50 |  |  |  |  |  |
| O=c1[nH]cc(F)c(=O)[nH]1 [FLUOROURACIL] |  | 31.4 |  |  |  |  |  |
| CN(C)c1ccc(/C=C2\OC(=O)C(c3ccc(F)cc3)=C2c2ccc(S(C)(=O)=O)cc2)cc1 | 47.2 | > 50 | > 50 |  | > 50 | inactive | inactive |
| CS(=O)(=O)c1ccc(C2=C(c3ccccc3)C(=O)O/C2=C\c2ccc(Cl)cc2)cc1 | > 50 | > 50 |  |  |  | inactive | 14.6% |
| CS(=O)(=O)c1ccc(C2=C(c3ccc(F)cc3)C(=O)O/C2=C\c2ccco2)cc1 | > 50 | > 50 |  |  |  |  |  |

| Compound | IC50 [1] [µM] | IC50 [2] [µM] | IC50 [3] [µM] | inhibition [4] [%] | IC50 [5] [µM] | inhibition [6] | inhibition [7] |
| --- | --- | --- | --- | --- | --- | --- | --- |
| CS(=O)(=O)c1ccc(C2=C(c3ccccc3Cl)C(=O)O/C2=C\c2ccc(F)cc2)cc1 | > 50 | > 50 |  |  |  |  |  |
| CN(C)c1ccc(/C=C2\OC(=O)C(c3ccccc3)=C2c2ccc(S(C)(=O)=O)cc2)cc1 | > 50 | > 50 |  |  |  |  |  |
| CS(=O)(=O)c1ccc(C2=C(c3ccc(F)cc3)C(=O)O/C2=C\c2ccc(Cl)cc2)cc1 | > 50 | > 50 |  |  |  | inactive |  |
| COc1ccc(/C=C2\OC(=O)C(c3ccc(F)cc3)=C2c2ccc(S(C)(=O)=O)cc2)cc1 | > 50 | > 50 |  |  |  | inactive | 10.2% |
| CS(=O)(=O)c1ccc(C2=C(c3ccccc3Cl)C(=O)O/C2=C\c2ccc(O)cc2)cc1 | > 50 | > 50 |  | 2.27 |  |  |  |
| CS(=O)(=O)c1ccc(C2=C(c3ccccc3)C(=O)O/C2=C\c2ccco2)cc1 | > 100 | > 100 |  |  |  | inactive | inactive |
| CS(=O)(=O)c1ccc(C2=C(c3ccccc3)C(=O)OC2)cc1 [ROFECOXIB] | > 50 | > 50 | 200 |  | 200 |  |  |
| CS(=O)(=O)c1ccc(C2=C(c3ccc(F)cc3)C(=O)O/C2=C\c2ccccc2)cc1 | > 50 | > 50 |  |  |  |  |  |
| CS(=O)(=O)c1ccc(C2=C(c3ccccc3)C(=O)O/C2=C\c2ccc(Br)cc2)cc1 | > 50 | 25.2 | > 50 |  | > 50 | inactive |  |
| CS(=O)(=O)c1ccc(C2=C(c3ccc(F)cc3)C(=O)O/C2=C\c2cccc3ccccc23)cc1 | 25.4 | 20 | > 50 |  | > 50 | inactive |  |
| CN(C)c1ccc(/C=C2\OC(=O)C(c3ccccc3Cl)=C2c2ccc(S(C)(=O)=O)cc2)cc1 | 30.1 | > 50 | > 50 |  | > 50 | 4.49% |  |
| CS(=O)(=O)c1ccc(C2=C(c3ccccc3)C(=O)O/C2=C\c2cccc([N+](=O)[O-])c2)cc1 | > 100 | > 90 |  |  |  | inactive | inactive |
| COc1cc(/C=C2\OC(=O)C(c3ccc(F)cc3)=C2c2ccc(S(C)(=O)=O)cc2)cc(OC)c1OC | 25.4 | > 50 | > 50 | 20.8 | > 50 |  |  |
| CC(C)=C1OC(=O)C(c2ccc(F)cc2)=C1c1ccc(S(C)(=O)=O)cc1 | > 50 | > 50 |  |  |  |  |  |
| CS(=O)(=O)c1ccc(C2=C(c3ccc(F)cc3)C(=O)O/C2=C\c2cccc([N+](=O)[O-])c2)cc1 | > 50 | > 50 |  |  |  | inactive | inactive |
| CS(=O)(=O)c1ccc(C2=C(c3ccccc3Cl)C(=O)O/C2=C\c2cccc3ccccc23)cc1 | > 50 | > 50 |  |  |  |  |  |
| CS(=O)(=O)c1ccc(C2=C(c3ccc(F)cc3)C(=O)O/C2=C\c2ccccc2Cl)cc1 | > 50 | > 50 |  |  |  |  |  |
| CS(=O)(=O)c1ccc(C2=C(c3ccccc3)C(=O)O/C2=C\c2ccc(O)cc2)cc1 | > 50 | 25.9 | > 50 |  | > 50 | 14.4% |  |
| COC1(C)OC(=O)C(c2ccccc2)=C1c1ccc(S(C)(=O)=O)cc1 (stereo not given) | 20.3 | 37.1 | > 50 |  | > 50 |  |  |
| CS(=O)(=O)c1ccc(C2=C(c3ccc(F)cc3)C(=O)O/C2=C\c2ccc(F)cc2)cc1 | > 50 | > 50 |  |  |  |  |  |
| CS(=O)(=O)c1ccc(C2=C(c3ccccc3Cl)C(=O)OC2)cc1 | > 50 | > 50 |  |  |  | 7.97% | inactive |
